Data published in ChEMBL document CHEMBL1150128, “New antioxidant hydroquinone derivatives from the algicolous marine fungus Acremonium sp” (J Nat Prod, 2002).
Calls of active or inactive are those of the source. The rule behind the calls is not given here.

Assays:
[1] = target: Human immunodeficiency virus type 1 reverse transcriptase (Human immunodeficiency virus 1) (UniProt Q72547); experiment: Inhibition of HIV1 reverse transcriptase by ELISA
[2] = target: Tyrosine-protein kinase Lck (Homo sapiens) (UniProt P06239); experiment: Inhibition of p56lck by ELISA
Chain of Tyrosine-protein kinase Lck (Homo sapiens) (P06239 2-509 limits assumed): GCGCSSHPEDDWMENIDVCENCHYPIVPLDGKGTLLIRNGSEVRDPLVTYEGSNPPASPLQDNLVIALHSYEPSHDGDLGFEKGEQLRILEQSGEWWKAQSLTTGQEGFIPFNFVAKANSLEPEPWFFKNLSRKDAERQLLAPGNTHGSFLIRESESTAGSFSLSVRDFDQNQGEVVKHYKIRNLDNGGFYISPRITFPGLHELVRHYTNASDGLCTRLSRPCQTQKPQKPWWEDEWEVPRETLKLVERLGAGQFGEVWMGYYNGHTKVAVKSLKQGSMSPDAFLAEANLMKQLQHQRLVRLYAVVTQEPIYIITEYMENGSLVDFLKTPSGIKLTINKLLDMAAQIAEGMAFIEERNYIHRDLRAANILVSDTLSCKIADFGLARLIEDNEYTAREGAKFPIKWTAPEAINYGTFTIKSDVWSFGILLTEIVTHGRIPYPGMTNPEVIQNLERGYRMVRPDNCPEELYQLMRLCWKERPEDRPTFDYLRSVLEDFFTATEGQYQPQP

[3] = system: Radical scavenging activity; experiment: Antioxidant activity assessed as DPPH free radical scavenging activity at 5 ug/mL; assay type: functional
Summary of the method: (§1)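 Ethanolic sample (1 mg/mL stock) is mixed with DPPH (1 mM stock) in EtOH, shaken briefly, and held at room temperature in the dark for 30 min. Radical scavenging is read as absorbance at 517 nm of sample versus control. Results are reported at the listed concentrations in µg/mL.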

[4] = system: Radical scavenging activity; experiment: Antioxidant activity assessed as DPPH free radical scavenging activity at 25 ug/mL; assay type: functional; summary of the method: as §1
[5] = system: Radical scavenging activity; experiment: Antioxidant activity assessed as DPPH free radical scavenging activity at 50 ug/mL; assay type: functional; summary of the method: as §1
[6] = system: Radical scavenging activity; experiment: Antioxidant activity assessed as DPPH free radical scavenging activity at 100 ug/mL; assay type: functional; summary of the method: as §1
[7] = system: Radical scavenging activity; experiment: Antioxidant activity assessed as DPPH free radical scavenging activity at 500 ug/mL; assay type: functional; summary of the method: as §1
[8] = Antioxidant activity assessed as inhibition of linolenic acid peroxidation at 7.4 ug/mL by TBARS assay; assay type: functional
Summary of the method: (§2)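 Linolenic acid methyl ester (70 mM stock in EtOH) is oxidized with sample (1 or 0.2 mg/mL ethanolic stock) in 50 mM phosphate buffer pH 7.2 with SDS and FeSO4 in 0.025 M HCl. Incubation is 50 °C for 30 min, then covered at 60 °C for 30 min, then room temperature for 4 min. Readout is A532 minus A600, with % inhibition calculated against sample blank, control and blank.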

[9] = Antioxidant activity assessed as inhibition of linolenic acid peroxidation at 37 ug/mL by TBARS assay; assay type: functional; summary of the method: as §2

For `C=C(C)C1Cc2c(O)ccc(O[C@@H]3O[C@H](CO)[C@@H](O)[C@H](O)[C@H]3O)c21` (some centres undefined), the Activity [1] was “inactive”, the Activity [2] was “inactive” and the Activity [3] was 5.6%. It also gave an Activity [4] of 17.5%, an Activity [5] of 27.7% and an Activity [6] of 43%. The Activity [7] was 79.9%.

For `C=C(C)C1Cc2c(O)ccc(O)c21` (centres undefined), the Activity [1] was “inactive”, the Activity [2] was “inactive” and the inhibition [8] was 13.9%. For the same compound, the inhibition [9] was 35.5%, the Activity [3] was 26% and the Activity [4] was 85.5%. It also gave an Activity [5] of 90%, an Activity [6] of 90% and an Activity [7] of 90.1%.

`CC(C)(O)C(O)Cc1cc(O)ccc1O` (centres undefined) gave an inhibition [8] of 2%, an inhibition [9] of 16.6% and an Activity [4] of 90.2%. It also gave an Activity [5] of 90.7%, an Activity [6] of 89.9% and an Activity [7] of 82.9%.

With `C=C(C)C(CCC(=O)OC)C(=O)O` (centres undefined) the inhibition [8] was -8.6%, the Activity [5] was 3.4% and the Activity [6] was 10.3%. It also gave an Activity [7] of 35.1%.

`Cc1cc(C(C)(C)C)c(O)c(C(C)(C)C)c1` gave an inhibition [8] of 36.2%, an inhibition [9] of 43.9% and an Activity [3] of 6%. It also gave an Activity [4] of 24.2%, an Activity [5] of 41.1% and an Activity [6] of 63.8%. It also gave an Activity [7] of 89.8%.

With `CC(C)=C(CCC(=O)O)C(=O)O` the Activity [1] was “inactive”, the Activity [2] was “inactive” and the inhibition [8] was -9%. The Activity [5] was -0.5%, the Activity [6] was 3.8% and the Activity [7] was 15.3%.

Compound `OC[C@H]1O[C@@H](Oc2ccc(O)cc2)[C@H](O)[C@@H](O)[C@@H]1O` has an Activity [3] of 1.9%, an Activity [4] of 18.3% and an Activity [5] of 23.5%. For the same compound, the Activity [6] was 52.6% and the Activity [7] was 78.6%.

For `CC1(C)Oc2ccc(O)cc2CC1O` (centres undefined), the Activity [1] was “inactive”, the Activity [2] was “inactive” and the inhibition [8] was -9.8%. The inhibition [9] was 9.2%, the Activity [3] was 25.7% and the Activity [4] was 72.9%. For the same compound, the Activity [5] was 85.1%, the Activity [6] was 89.1% and the Activity [7] was 89.9%.

Work on `COC(=O)CCC(C(=O)O)=C(C)C` yielded an inhibition [8] of -8.6%, an Activity [5] of 3.4% and an Activity [6] of 10.3%. It also gave an Activity [7] of 35.1%.

For `CC(C)(O)C1Cc2cc(O)ccc2O1` (centres undefined), the Activity [1] was “inactive”, the Activity [2] was “inactive” and the inhibition [9] was 15.9%. It also gave an Activity [3] of 35.3%, an Activity [4] of 85.8% and an Activity [5] of 89.1%. For the same compound, the Activity [6] was 90.2% and the Activity [7] was 90.4%.

`COC(=O)C(CCC(=O)O)=C(C)C` showed an inhibition [8] of -8.6%, an Activity [5] of 3.4% and an Activity [6] of 10.3%. The Activity [7] was 35.1%.
